Experiment [1] concerns the target T1, PhzR (Pseudomonas aeruginosa) (UniProt Q9RMS5).
T1 sequence (whole entry): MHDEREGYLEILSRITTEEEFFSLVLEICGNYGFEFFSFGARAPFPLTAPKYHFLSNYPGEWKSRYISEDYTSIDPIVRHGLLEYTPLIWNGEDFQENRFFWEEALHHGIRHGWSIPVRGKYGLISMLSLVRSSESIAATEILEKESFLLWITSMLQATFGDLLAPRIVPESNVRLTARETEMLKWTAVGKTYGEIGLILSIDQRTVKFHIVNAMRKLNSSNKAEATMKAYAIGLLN
Kind of experiment: Agonist activity at Pseudomonas aeruginosa QscR expressed in Escherichia coli JLD271 harboring QscR expression plasmid pJN105Q and pPA1897-lacZ transcriptional fusion reporter pSC11-Q measured after 35 mins by Miller-type beta-galactosidase reporter gene assay relative to OdDHL. In a few lines:
(§1)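 E. coli JLD271 (ΔsdiA) reporter cells grown in LB at 37 °C. Miller-type β-galactosidase assay with CPRG or ONPG substrate; growth read as OD600. Compounds tested from 1 pM to 100 μM. Activity is expressed relative to 100 μM OdDHL. EC50 taken from dose–response curves. Run in triplicate, n ≥ 3 trials; 95% CIs from SEM. Maximum activation has error ±10%.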

Experiment [2] has as its target T2, Transcriptional activator protein LasR (Pseudomonas aeruginosa (strain ATCC 15692 / PAO1 / 1C / PRS 101 / LMG12228), UniProt P25084).
T2 sequence (P25084 whole entry): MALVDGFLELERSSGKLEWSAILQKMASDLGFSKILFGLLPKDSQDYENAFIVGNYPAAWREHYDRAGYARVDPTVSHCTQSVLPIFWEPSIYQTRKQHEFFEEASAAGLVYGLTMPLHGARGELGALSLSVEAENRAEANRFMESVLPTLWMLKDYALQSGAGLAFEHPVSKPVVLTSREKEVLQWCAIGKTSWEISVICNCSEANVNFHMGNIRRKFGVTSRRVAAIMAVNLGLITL
In words: Agonist activity at Pseudomonas aeruginosa LasR expressed in Escherichia coli JLD271 harboring LasR expression plasmid pJN105L and lasI-lacZ transcriptional fusion reporter pSC11-L measured after 35 mins by Miller-type beta-galactosidase reporter gene assay. In a few lines:
(§2)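 E. coli JLD271 (ΔsdiA) reporter cells grown in LB at 37 °C. Miller-type β-galactosidase assay with CPRG or ONPG substrate; growth read as OD600. Compounds tested from 1 pM to 100 μM. Activity is expressed relative to 100 μM OdDHL. EC50 taken from dose–response curves. Maximum activation has error ±10%.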

For experiment [3], the target named is T1, PhzR (Pseudomonas aeruginosa). In words: (§3) Antagonist activity at Pseudomonas aeruginosa QscR expressed in Escherichia coli JLD271 harboring QscR expression plasmid pJN105Q and pPA1897-lacZ transcriptional fusion reporter pSC11-Q using ONPG as substrate assessed as inhibition of OdDHL-induced receptor activation after 4 hrs by Miller-type beta-galactosidase reporter gene assay. The settings on record: concentration not given here. On the technique in general: Reporter assays use an easily measured gene product as a stand-in for the process of interest.

Experiment [4] deals with T3, PhzR (Pseudomonas aeruginosa, UniProt Q9RMS5).
T3 sequence (Q9RMS5 whole entry): T1 sequence (whole entry)
Described as §3.

The target of experiment [5] is T4, Transcriptional activator protein LasR (Pseudomonas aeruginosa (strain ATCC 15692 / PAO1 / 1C / PRS 101 / LMG12228)) (UniProt P25084).
T4 sequence (whole entry): T2 sequence (P25084 whole entry)
Kind of experiment: Agonist activity at Pseudomonas aeruginosa LasR expressed in Escherichia coli JLD271 harboring LasR expression plasmid pJN105L and lasI-lacZ transcriptional fusion reporter pSC11-L measured after 35 mins by Miller-type beta-galactosidase reporter gene assay relative to OdDHL. In a few lines:
as §1

For experiment [6], the target named is T3, PhzR. Kind of experiment: Agonist activity at Pseudomonas aeruginosa QscR expressed in Escherichia coli JLD271 harboring QscR expression plasmid pJN105Q and pPA1897-lacZ transcriptional fusion reporter pSC11-Q measured after 35 mins by Miller-type beta-galactosidase reporter gene assay. In a few lines:
as §2

For experiment [7], the target named is T2, Transcriptional activator protein LasR. Kind of experiment: (§4) Antagonist activity at Pseudomonas aeruginosa LasR expressed in Escherichia coli JLD271 harboring LasR expression plasmid pJN105L and lasI-lacZ transcriptional fusion reporter pSC11-L assessed as inhibition of OdDHL-induced receptor activation after 4 hrs by Miller-type beta-galactosidase reporter gene assay.

Experiment [8] deals with T4, Transcriptional activator protein LasR (Pseudomonas aeruginosa (strain ATCC 15692 / PAO1 / 1C / PRS 101 / LMG12228)). The description is as §4. As to conditions: concentration not given here.

pEC50, pIC50: −log10 of the molar value.

On to `CCCCCCCCCC(=O)CC(=O)NCC1CCCO1` (stereo not given), for which the Activity in experiment [1] stood at 3.2%; in experiment [5], 96%. In addition, in experiment [2], the pEC50 (in general, the negative decadic logarithm of the EC50, by convention in mol/L) was 6.59. In addition, the inhibition (commonly the drop in the measured response relative to a control, in per cent) in experiment [3] is 59%. Further, the pIC50 (commonly the IC50 on a negative log10 scale, so that one unit is a factor of ten) at PhzR [4] was under 3.60.
On to `CCCCCCCCCC(=O)CC(=O)N[C@@H]1CCOC1=O`, for which the values for the Activity in experiment [1] and in experiment [5] were 110% and 99%, respectively.
Take `CCCCCCCCCC(=O)CC(=O)N[C@H]1CCSC1=O`: the values for the Activity in experiment [1] and in experiment [5] were 110% and 100%, respectively. Moreover, the figures for the pEC50 (in experiment [2]; at PhzR [6]) were 8.81 and 7.09, respectively.
Turning to `CCCCCCCCCCCS(=O)(=O)N[C@H]1CCOC1=O`, the Activity came out at 72% in experiment [1] and 6.4% in experiment [5]. The pEC50 on PhzR [6] is 5.80.
Consider `CCCCCCCCCC(=O)CC(=O)N[C@H]1CCOC1`, for which the values for the Activity in experiment [1] and in experiment [5] were 74% and 81%, respectively. For the same compound, the negative logarithm of the EC50 (pEC50) in experiment [2] is 6.04; at PhzR [6], 6.09.
Taken in the same sequence, the figures for `CCCCCCCCCC(=O)CC(=O)N[C@H]1CCO[C@@H]1O` were 110%, 96%, 5.73 and 5.46.
The corresponding values for `CCCCCCCCCC(=O)CC(=O)N[C@H]1CCCC1=O` are 77%, 110%, 7.83 and 6.08.
Take `CCCCCCCCCC(=O)CC(=O)NC1CCCC1`: the Activity in experiment [1] is 100%; in experiment [5], 88%. The pEC50 was 6.79 in experiment [2] and 6.44 at PhzR [6].
The corresponding values for `CCCCCCCCCC(=O)CC(=O)N[C@H]1CCNC1=O` are 56%, 110%, 7.53 and 5.48.
As to `CCCCCCCCCC(=O)CC(=O)O[C@H]1CCOC1=O`, the Activity in experiment [1] came to 37%; in experiment [5] it was 27%. Moreover, the inhibition in experiment [3] worked out at 23%; in experiment [8] it was 53%. Also, the pIC50 (on PhzR [4]; in experiment [7]) was under 3.60 throughout.

These data come from ChEMBL document CHEMBL4270523, “A comparative study of non-native N-acyl l-homoserine lactone analogs in two Pseudomonas aeruginosa quorum sensing receptors that share a common native ligand yet inversely regulate virulence” (Bioorg Med Chem, 2018).
